Experimental data as given in ChEMBL document CHEMBL3856186, “Partial Activation and Inhibition of TRPV1 Channels by Evodiamine and Rutaecarpine, Two Major Components of the Fruits of Evodia rutaecarpa” (J Nat Prod, 2016).
The source made the active and inactive calls. The calls are words filed in the database; no cut-off is given here.

Tests used:
Type in all cases: cell-based
[1] = target: Transient receptor potential cation channel subfamily V member 1 (Rattus norvegicus) (UniProt O35433); experiment: Partial antagonist activity at rat TRPV1 expressed in HEK293 cells assessed as inhibition of capsaicin-induced inward current at -60 mV holding potential pretreated for 180 secs prior to capsaicin addition in presence of extracellular calcium by whole-cell patch-clamp method
In short: (§1)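 HEK293 cells transiently expressing rat TRPV1 (EGFP cotransfected) were patched in whole-cell mode 1 day post-transfection. Cells were held at −60 mV in Ca2+-containing standard bath (pH 7.4) at ~25 °C. Capsaicin-evoked peak current amplitude was quantified. Sigmoidal curve fitting gave EC50 or IC50 values.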

[2] = target: Transient receptor potential cation channel subfamily V member 1 (Rattus norvegicus) (UniProt O35433); experiment: Partial antagonist activity at rat TRPV1 expressed in HEK293 cells assessed as effect on capsaicin-induced inward current at 1 uM by whole-cell patch clamp method (reference value: -[…] +/- […] pA/pF)
[3] = target: Transient receptor potential cation channel subfamily V member 1 (Rattus norvegicus) (UniProt O35433); experiment: Desensitization of rat TRPV1 expressed in HEK293 cells at 10 uM for 30 sec at -60 mV holding potential in presence of extracellular calcium by whole-cell patch clamp method
In short: (§2)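 Rat TRPV1 cDNA and an EGFP reporter were cotransfected into HEK293 cells, with recording 1 day later. Whole-cell voltage clamp was run at room temperature (~25 °C) in standard bath (2 mM CaCl2, pH 7.4) with a KCl/MgATP/EGTA pipette solution. Steps from −100 to +100 mV (100 ms) gave I–V curves. Agonist was applied until desensitization, and peak current was scored. EC50 came from a sigmoidal fit.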

[4] = target: Transient receptor potential cation channel subfamily V member 1 (Rattus norvegicus) (UniProt O35433); experiment: Partial antagonist activity at rat TRPV1 expressed in HEK293 cells assessed as effect on capsaicin-induced inward current at 1 uM by whole-cell patch clamp method; in short: as §1
[5] = target: Transient receptor potential cation channel subfamily V member 1 (Rattus norvegicus) (UniProt O35433); experiment: Agonist activity at rat TRPV1 channel expressed in HEK293 cells assessed as outward rectifying current at 10 uM and -60 mV holding potential by whole-cell patch-clamp method; in short: as §2
[6] = target: Transient receptor potential cation channel subfamily V member 1 (Rattus norvegicus) (UniProt O35433); experiment: Partial antagonist activity at rat TRPV1 expressed in HEK293 cells assessed as effect on capsaicin-induced inward current at 0.1 uM by whole-cell patch clamp method (reference value: -151.2 +/- 33 pA/pF); in short: as §1
[7] = target: Transient receptor potential cation channel subfamily V member 1 (Rattus norvegicus) (UniProt O35433); experiment: Partial antagonist activity at rat TRPV1 expressed in HEK293 cells assessed as effect on capsaicin-induced inward current at 10 uM by whole-cell patch clamp method (reference value: -7 +/- 2.6 pA/pF); in short: as §1
[8] = target: Transient receptor potential cation channel subfamily V member 1 (Rattus norvegicus) (UniProt O35433); experiment: Agonist activity at rat TRPV1 channel expressed in HEK293 cells assessed as reversal potential at 10 uM and -60 mV holding potential by whole-cell patch-clamp method; in short: as §2
[9] = target: Transient receptor potential cation channel subfamily V member 1 (Rattus norvegicus) (UniProt O35433); experiment: Partial antagonist activity at rat TRPV1 expressed in HEK293 cells assessed as effect on capsaicin-induced inward current at 1 uM by whole-cell patch clamp method (reference value: -7 +/- 2.6 pA/pF); in short: as §1
[10] = target: Transient receptor potential cation channel subfamily V member 1 (Rattus norvegicus) (UniProt O35433); experiment: Partial antagonist activity at rat TRPV1 expressed in HEK293 cells assessed as effect on capsaicin-induced inward current at 0.1 uM by whole-cell patch clamp method (reference value: -7 +/- 2.6 pA/pF); in short: as §1
[11] = target: Transient receptor potential cation channel subfamily V member 1 (Rattus norvegicus) (UniProt O35433); experiment: Agonist activity at rat TRPV1 channel expressed in HEK293 cells assessed as induction of inward current at 10 uM and -60 mV holding potential by whole-cell patch-clamp method; in short: as §2
[12] = target: Transient receptor potential cation channel subfamily V member 1 (Rattus norvegicus) (UniProt O35433); experiment: Partial antagonist activity at rat TRPV1 expressed in HEK293 cells assessed as effect on capsaicin-induced inward current at 0.6 uM by whole-cell patch clamp method (reference value: -151.2 +/- 33 pA/pF); in short: as §1
[13] = target: Transient receptor potential cation channel subfamily V member 1 (Rattus norvegicus) (UniProt O35433); experiment: Partial antagonist activity at rat TRPV1 expressed in HEK293 cells assessed as effect on capsaicin-induced inward current at 1 uM by whole-cell patch clamp method (reference value: -431 +/- 43.1 pA/pF); in short: as §1
[14] = target: Transient receptor potential cation channel subfamily V member 1 (Rattus norvegicus) (UniProt O35433); experiment: Partial antagonist activity at rat TRPV1 expressed in HEK293 cells assessed as effect on capsaicin current density at 0.1 uM pretreated for 180 sec followed by capsaicin addition at -60 mV holding potential in presence of extracellular calcium by whole-cell patch-clamp method (reference value: -327.4 +/- 52.3 pA/pF); in short: as §1
[15] = target: Transient receptor potential cation channel subfamily V member 1 (Rattus norvegicus) (UniProt O35433); experiment: Partial antagonist activity at rat TRPV1 expressed in HEK293 cells assessed as effect on capsaicin-induced inward current at 0.1 uM by whole-cell patch clamp method (reference value: -480.7 +/- 96.9 pA/pF); in short: as §1
[16] = target: Transient receptor potential cation channel subfamily V member 1 (Rattus norvegicus) (UniProt O35433); experiment: Partial antagonist activity at rat TRPV1 expressed in HEK293 cells assessed as effect on proton-induced channel current at 1 uM and -60 mV holding potential co-treated with proton by whole-cell patch clamp method
In short: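 Proton-activated currents were recorded in rat TRPV1-expressing HEK293 cells held at −60 mV in whole-cell mode, with bath buffered to pH 6 with 10 mM MES, at ~25 °C. Peak current amplitude was the read-out.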

[17] = target: Transient receptor potential cation channel subfamily V member 1 (Rattus norvegicus) (UniProt O35433); experiment: Partial antagonist activity at rat TRPV1 expressed in HEK293 cells assessed as effect on capsaicin-induced inward current at 10 uM by whole-cell patch clamp method (reference value: -[…] +/- […] pA/pF)
[18] = target: Transient receptor potential cation channel subfamily V member 1 (Rattus norvegicus) (UniProt O35433); experiment: Partial antagonist activity at rat TRPV1 expressed in HEK293 cells assessed as effect on capsaicin-induced inward current at 0.1 uM by whole-cell patch clamp method (reference value: -327.4 +/- 52.3 pA/pF); in short: as §1
[19] = target: Transient receptor potential cation channel subfamily V member 1 (Rattus norvegicus) (UniProt O35433); experiment: Partial antagonist activity at rat TRPV1 expressed in HEK293 cells assessed as effect on capsaicin-induced inward current at 0.6 uM by whole-cell patch clamp method (reference value: -480.7 +/- 96.9 pA/pF); in short: as §1
[20] = target: Transient receptor potential cation channel subfamily V member 1 (Rattus norvegicus) (UniProt O35433); experiment: Partial antagonist activity at rat TRPV1 expressed in HEK293 cells assessed as effect on capsaicin-induced inward current at 0.6 uM by whole-cell patch clamp method (reference value: -7 +/- 2.6 pA/pF); in short: as §1

Chain of Transient receptor potential cation channel subfamily V member 1 (Rattus norvegicus) (O35433 whole entry): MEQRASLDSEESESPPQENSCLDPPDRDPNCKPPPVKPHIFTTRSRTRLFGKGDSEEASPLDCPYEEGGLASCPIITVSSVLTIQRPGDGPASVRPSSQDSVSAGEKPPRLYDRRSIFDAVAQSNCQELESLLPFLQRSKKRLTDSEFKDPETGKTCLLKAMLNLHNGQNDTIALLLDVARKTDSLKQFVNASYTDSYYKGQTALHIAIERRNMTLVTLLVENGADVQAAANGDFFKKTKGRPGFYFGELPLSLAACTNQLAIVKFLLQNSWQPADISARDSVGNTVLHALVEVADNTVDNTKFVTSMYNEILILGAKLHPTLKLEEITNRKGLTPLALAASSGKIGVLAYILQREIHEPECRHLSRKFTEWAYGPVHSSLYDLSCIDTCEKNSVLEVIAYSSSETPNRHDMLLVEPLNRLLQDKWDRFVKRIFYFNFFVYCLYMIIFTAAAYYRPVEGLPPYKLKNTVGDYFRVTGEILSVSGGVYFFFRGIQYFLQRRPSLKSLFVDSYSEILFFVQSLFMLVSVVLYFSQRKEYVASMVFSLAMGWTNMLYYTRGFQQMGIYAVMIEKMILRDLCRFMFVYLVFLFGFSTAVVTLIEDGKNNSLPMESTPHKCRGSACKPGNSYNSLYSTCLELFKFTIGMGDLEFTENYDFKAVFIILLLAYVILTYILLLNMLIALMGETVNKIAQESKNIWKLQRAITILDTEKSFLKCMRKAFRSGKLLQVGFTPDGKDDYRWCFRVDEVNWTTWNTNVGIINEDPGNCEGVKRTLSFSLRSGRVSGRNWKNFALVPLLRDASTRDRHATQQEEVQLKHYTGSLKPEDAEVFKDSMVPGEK

`CN1c2ccccc2C(=O)N2CCc3c([nH]c4ccccc34)C21` (stereo not given) was tested, and the inhibition [1] was “Dose-dependent effect”, the Activity [2] was -370 pA/pF and the Activity [3] was “Active”. For the same compound, the Activity [4] was -448 pA/pF, the Activity [5] was “Active” and the Activity [6] was -94.8 pA/pF. The Activity [7] was -165 pA/pF, the Activity [8] was 0 mV and the Activity [9] was -81.7 pA/pF. The Activity [10] was -6.4 pA/pF, the Activity [11] was “Active” and the Activity [12] was -81.6 pA/pF. It also gave an Activity [13] of -260 pA/pF, an Activity [14] of -243 pA/pF and an Activity [15] of -416 pA/pF. It also gave an Activity [16] of -158 pA/pF, an Activity [17] of -393 pA/pF and an Activity [18] of -236 pA/pF. For the same compound, the Activity [19] was -422 pA/pF and the Activity [20] was -35.9 pA/pF.
